# Screening results: PubChem, The Scripps Research Institute Molecular Screening Center
# Rows were chosen to be rich in hits. Some 2.8% of all compounds tested hit in one or more screens of this group.
# PAFAH2 inh: inhibitors of human PAFAH2 | inhibition, % at 3.39 µM | Q99487 | recombinant PAFAH2, FP-rhodamine activity probe, fluorescence polarization | 340,000 compounds, 0.99% hits;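 active means inhibition above the mean over all tested compounds plus 3 SD, cut at about 30% in these data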;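 further: inhibitors block probe labeling of enzyme so polarization drops; 0% = enzyme with DMSO and 100% = wells lacking PAFAH2 protein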
# HTRA1 inhibitor: inhibitors of human serine peptidase HTRA1. Q92743. recombinant HTRA1, FP-rhodamine activity-based probe, fluorescence polarization. inhibition, % at 5.96 µM. 340,000 compounds, 0.5% hits. AID 504803; in the data active means inhibition above about 36%;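 further: 0% = enzyme with DMSO and 100% = wells lacking enzyme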
# ABHD4 inh: ABHD4 (mouse) inhibition, primary FP screen | inhibition, % at 8.92 µM | AID 720543 | 370,000 compounds, 0.54% hits | purified mABHD4, FP-Rh probe fluorescence polarization | Q8VD66;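 active means inhibition exceeding the mean over every tested compound plus 3 SD, cut at about 30% in these data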;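 further: 0% = plate median of compound wells and 100% = S159A mutant with DMSO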
# Target sequence (Q8VD66 whole entry, looked up): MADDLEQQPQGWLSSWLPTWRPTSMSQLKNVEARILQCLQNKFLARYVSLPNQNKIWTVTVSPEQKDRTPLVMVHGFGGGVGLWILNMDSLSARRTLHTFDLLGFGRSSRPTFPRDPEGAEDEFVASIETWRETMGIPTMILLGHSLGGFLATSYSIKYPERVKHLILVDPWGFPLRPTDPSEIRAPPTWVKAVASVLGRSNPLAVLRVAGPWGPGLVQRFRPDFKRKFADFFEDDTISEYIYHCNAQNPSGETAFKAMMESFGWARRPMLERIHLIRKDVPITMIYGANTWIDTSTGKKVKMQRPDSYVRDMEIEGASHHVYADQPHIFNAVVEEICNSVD
#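 Assay system: mABHD4 protein; medium: HEPES pH 7.0, NaCl, Pluronic buffer; dosing: 8.92 µM, single dose; schedule: 45 min + 60 min at 25 °C; signal: FP readout, ex 525 nm / em 598 nm; read-out: normalized percent inhibition of probe labeling; repeats: single replicate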
# PAFAH1B2 FP inh: inhibitors of human PAFAH1B2. inhibition, % at 3.39 µM. recombinant PAFAH1B2, FP-rhodamine activity probe, fluorescence polarization. AID 492953. 340,000 compounds, 1.2% hits. P68402;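 active means inhibition above the mean of all tested compounds plus 3 SD, cut at about 24% in these data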;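 further: 0% = enzyme with DMSO and 100% = wells lacking PAFAH1B2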
# Target sequence (P68402 whole entry, looked up): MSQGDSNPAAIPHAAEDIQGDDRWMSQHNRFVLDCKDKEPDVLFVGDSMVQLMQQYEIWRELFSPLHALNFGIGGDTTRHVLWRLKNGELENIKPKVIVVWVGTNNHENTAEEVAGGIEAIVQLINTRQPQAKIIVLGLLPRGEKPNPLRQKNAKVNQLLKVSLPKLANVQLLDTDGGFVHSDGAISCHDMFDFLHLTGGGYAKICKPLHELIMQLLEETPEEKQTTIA
# PAFAH1B3 inh: inhibitors of human PAFAH1B3; Q15102; recombinant PAFAH1B3, FP-rhodamine probe, fluorescence polarization; inhibition, % at 3.39 µM; 340,000 compounds, 0.28% hits; AID 492972;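 active means inhibition above the screen-wide average of all tested compounds plus 3 SD, cut at about 25% in these data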;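 further: 0% = enzyme with DMSO only and 100% = wells lacking PAFAH1B3 protein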
# pPAFAH FP inh: pPAFAH (human) enzyme inhibition; AID 463082; inhibition, % at 3.39 µM; recombinant pPAFAH, FP-rhodamine probe fluorescence polarization; 330,000 compounds, 1.5% hits;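 active means inhibition above the mean inhibition across the screen plus 3 SD, cut at about 25% in these data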;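 further: inhibitors block binding of the rhodamine activity-based probe so polarization drops; 0% = enzyme with DMSO and 100% = wells lacking pPAFAH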
# PAFAH2 confirm: PAFAH2 (human) inhibition, confirmed | shares compounds with PAFAH2 inh | inhibition, % at 3.39 µM | recombinant PAFAH2, FP-rhodamine activity probe, fluorescence polarization | 2,300 compounds, 65% hits;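 active means mean inhibition over three repeats above a set limit taken from the earlier primary screen, cut at about 30% in these data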;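 further: inhibitor blocks binding of rhodamine activity probe so polarization falls; 0% = enzyme with DMSO and 100% = wells lacking PAFAH2 protein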
# PAFAH1B3 confirm: confirmation of human PAFAH1B3 inhibitors; shares compounds with PAFAH1B3 inh; recombinant PAFAH1B3, FP-Rh activity-based probe, fluorescence polarization; inhibition, % at 3.39 µM; 390 compounds, 30% hits; AID 493032;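 active means average inhibition over triplicate runs above the hit cutoff set in the earlier primary screen, cut at about 25% in these data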;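 further: 0% = enzyme with DMSO and 100% = wells lacking PAFAH1B3 protein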
# mABHD4 conf: confirmation of mouse ABHD4 inhibitors | shares compounds with ABHD4 inh | purified mABHD4, FP-Rh probe fluorescence polarization | inhibition, % at 8.92 µM | 1,800 compounds, 55% hits;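 active means mean inhibition across replicates above the hit cutoff set in the primary screen, cut at about 30% in these data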;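 further: 0% = wild-type ABHD4 with DMSO and 100% = catalytically dead S159A mutant with DMSO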
# Starred values were filed as active, the others as inactive; . = no result given.
SMILES,PAFAH2 inh,HTRA1 inhibitor,ABHD4 inh,PAFAH1B2 FP inh,PAFAH1B3 inh,pPAFAH FP inh,PAFAH1B3 confirm,others
O=C(NC1=C(Nc2ccc(F)cc2)C(=O)c2ccccc2C1=O)c1ccc(Cl)cc1,5.2,10.0,6.0,12.6,26.1*,5.2,8.5,
O=C1/C(=N\S(=O)(=O)c2cccs2)C([n+]2ccccc2)=C([O-])c2ccccc21,16.9,8.8,-1.1,15.7,48.6*,0.5,35.0*,
CCN(CC)C(=O)CSc1nc2c(sc(=S)n2CC)c(=O)n1-c1ccccc1,7.2,-2.5,-2.2,5.1,8.7,7.9,.,
COC(=O)CCc1c(C)c(C(=O)c2cc(F)c(F)c(F)c2F)c2ccccn12,11.8,-8.0,0.0,5.4,29.0*,7.1,7.1,
Cc1cc(NCCCN2CCOCC2)n2ncc(-c3ccccc3)c2n1,4.6,0.8,6.8,7.8,4.7,2.7,.,
Oc1ccccc1/C=N/n1c(COc2ccccc2)n[nH]c1=S,3.0,3.7,-11.1,10.0,43.2*,-0.2,5.2,
Nc1c(C(=O)Nc2ccccc2)sc2nc(N3CCOCC3)c3c(c12)CCCC3,.,-7.9,10.0,.,.,.,.,
CCCCCCCCNS(=O)(=O)CC1NCc2ccccc21 (stereo unspecified),.,.,-2.8,.,.,.,.,
Cc1ccc(S(=O)(=O)NC(=O)Nc2ccc(C)cc2C)cc1,-4.9,3.4,3.3,5.1,28.1*,.,7.1,
COc1ccc(Cl)cc1S(=O)(=O)N1CCN(C(=O)CSc2nc3ccccc3nc2N2CCCC2)CC1,.,.,-3.4,.,.,.,.,
O=S1(=O)c2ccc(N3CCCC3)cc2Oc2ccccc2CN1Cc1cn(Cc2ccc(Cl)cc2)nn1,.,.,0.7,.,.,.,.,
COc1ccc(C2CC3(O)NC(=O)C(C#N)(C3C)C2(C#N)C#N)cc1 (stereo unspecified),.,.,-3.0,.,.,2.5,.,
COC(=O)CCC(=O)OC1(C)C(=O)C2=CN(CCc3ccccn3)C(c3ccc(OC)cc3)=CC2=C(Br)C1=O (stereo unspecified),13.0,37.5*,.,0.6,29.9*,19.9,4.4,
C=CCN(CC=C)C(=S)Nc1ccc2nsnc2c1,17.4,-0.8,-1.6,16.9,59.2*,0.6,3.6,
COc1ccccc1-c1nnc2n1N=C(c1ccc(O)c(O)c1)CS2,17.4,43.2*,.,7.1,30.3*,17.1,22.6,
O=[N+]([O-])c1cc(Br)c(Nc2ccccc2)c([N+](=O)[O-])c1,21.0,-11.1,1.3,5.2,36.0*,4.7,29.1*,
COCc1cc(=O)n2[nH]c(N)nc2n1,-0.2,3.2,-0.5,3.6,0.4,-1.2,.,
Cc1[nH]nc2c1C(c1ccc(F)cc1)N(c1ccccc1)C2=O (stereo unspecified),.,.,2.7,.,.,.,.,
COc1ccc(S[C@]2(C(=O)N3CCOCC3)CC(=O)N(P(=O)(OC)OC)[C@@H]2c2ccc(OC)cc2)cc1,.,.,3.1,.,.,.,.,
Cc1cnc(C=NNC(N)=S)c2cccc(N)c12,17.8,27.6,23.1,9.3,34.4*,.,51.4*,
CCCCCCC(=O)Nc1nc(C)c(-c2csc(Nc3ccc(Cl)cc3)n2)s1,23.9,30.1,.,20.9,28.0*,12.6,12.7,
CCNCC(=O)N1c2ccccc2CCc2ccc(NC(=O)OC(C)C)cc21,-1.2,-7.9,4.2,-0.3,30.8*,2.3,7.3,
COC(=O)[C@]12C[C@H](CC(=O)NCC34CC5CC(CC(C5)C3)C4)C(=O)N(Cc3ccccc3)C1=C[C@H](COCc1ccccc1)O[C@@H]2C,.,.,0.1,.,.,.,.,
O=[N+]([O-])c1cc(Cl)cc(/C=N\Nc2ccccn2)c1O,12.3,30.9,21.0,4.0,7.2,3.9,.,
Nc1nonc1N/N=C/c1c(O)ccc2ccccc12,18.4,16.8,21.7,15.5,31.0*,23.5,16.9,
SMILES,PAFAH2 inh,HTRA1 inhibitor,ABHD4 inh,PAFAH1B2 FP inh,PAFAH1B3 inh,pPAFAH FP inh,PAFAH1B3 confirm,others
C=CCn1c(NC(=O)c2ccccc2Cl)c(C#N)c2nc3ccccc3nc21,5.9,-1.2,-6.5,17.2,60.4*,8.3,7.8,
COc1ccc2c(ccc[n+]2CC(=O)c2ccccc2)c1,-2.5,7.0,4.2,-7.3,-4.2,.,.,
CCCCN1C(=O)N2Cc3cc(OC)ccc3C2CS1(=O)=O (stereo unspecified),.,.,4.0,.,.,.,.,
Cc1cc(C)c(S(=O)(=O)Nc2cc(SCC(=O)O)c(O)c3ccccc23)cc1C,.,.,.,.,.,15.5,.,
NC1=C(Br)C(=O)c2ncccc2C1=O,24.8,13.5,6.1,15.9,58.5*,.,40.9*,
O=C(COc1ccccc1)Nc1nc2ccccc2[nH]1,2.9,-0.4,-3.6,7.1,7.2,1.8,.,
COc1ccccc1C(=O)Oc1ccc2c(c1)O/C(=C\c1ccncc1)C2=O,-1.3,-5.1,3.8,3.2,6.0,3.3,.,
O=C(O)COc1ccccc1/C=N/NC(=O)c1cc(-c2ccc(F)cc2)nc2ccccc12,7.5,-16.9,-11.5,-2.9,2.1,5.8,.,
O=C(OCC#CCSc1nnc(-c2cccc3ccccc23)o1)c1ccc(OC(F)F)cc1,.,.,-21.7,.,.,.,.,
O=[N+]([O-])c1ccc(-c2csc(N/N=C/c3cccnc3)n2)cc1,-1.6,-8.1,3.8,6.6,9.8,2.7,.,
O=S(=O)(Nc1nc2ccccc2nc1NCCO)c1cccc(Cl)c1,4.2,7.2,2.1,9.4,26.4*,10.5,9.9,
CC(=O)N(C)C1=C(N2CCOCC2)C(=O)c2ccccc2C1=O,3.3,8.3,.,8.3,30.6*,10.6,12.4,
N[C@@H](Cc1cc(I)c(O)c(I)c1)C(=O)O,54.0*,30.7,51.0*,15.4,17.1,-3.1,.,PAFAH2 confirm=8.6;mABHD4 conf=80.4*
O=C1NC(=O)c2cc(Br)cc3cccc1c23,-1.3,-0.1,-3.0,6.3,45.6*,3.1,52.7*,
N#Cc1cccc(NC(=O)OC2CCC23CCC(c2ccccc2)CC3)c1 (stereo unspecified),.,.,-34.2,.,.,.,.,
C=C(C)[C@@H]1CC2=C(OC)C(CC=C(C)C)(CC=C(C)C)C(=O)C(C(=O)c3ccccc3)=C2O1,.,.,-9.9,.,.,.,.,
COc1cc(-c2nc3c4ccccc4nc(=S)n3[nH]2)cc(OC)c1OC,-1.7,-2.8,0.2,4.8,29.7*,5.9,25.0,
